INS promoter act: TRM-6 insulin promoter activation. TRM-6 cells, insulin promoter eGFP reporter, imaging; plate-scaled: unstimulated 0, stimulated control 100. activation, % at 2 µM. 130,000 compounds, 0.81% hits. AID 1296;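 active = activation at 2 µM above a set limit, confirmed on inspection of the cell images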;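 note: share of cells whose green reporter signal exceeds an intensity cutoff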
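System – human fetal islet-derived TRM-6 cells with tamoxifen-inducible insulin promoter–eGFP reporter · Amount – 1,000 cells per well · Schedule – overnight tamoxifen, then two-day compound incubation at 37 °C · Detection – high-content imaging of fixed cells with Hoechst nuclear stain · Read-out – percent cells above green-intensity threshold, converted to percent activation versus plate controls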
Large screens that a line does not name were inactive; [ ] = another dose, or the depositor's remark. This is one part of a sample in which hits are shown more often than they occur.

CC(=O)c1ccc(Oc2cc(C(F)(F)F)cnc2C(N)=O)cc1	none
O=C(c1ccc(NS(=O)(=O)c2cccs2)cc1)N1CCCCC1	none
CCOC(=O)C1CCCN(C(=O)C2CCN(S(=O)(=O)CC)CC2)C1 (configuration not stated)	none
O=C(Nc1ccccc1)/C(=C\c1cccs1)NC(=O)c1ccccc1	none
Cc1nc2ccccn2c1C(=O)NCC(C)C	none
O=C(NCc1ccc(Cl)cc1)C1=Cc2cc(Cl)ccc2OC1	none
COc1ccc(NC(=O)CSc2nnc(-c3ccncc3)n2C)cc1	none
CC(C)(C)c1ccc(CNc2cc(N3CCOCC3)ccc2[N+](=O)[O-])cc1	none
Cc1cccc(NS(=O)(=O)c2ccc3c(c2)OCCO3)c1	none
CCCNC(=O)c1ccc(CN2CCOCC2)cc1	INS promoter act 294.7
COC(=O)c1ccccc1COn1c(=O)c(C)[n+]([O-])c2ccccc21	none
O=C1CC(c2ccco2)Cc2nc(N3CCc4ccccc4C3)ncc21 (configuration not stated)	none
O=C(CSc1ccc(-c2nc3ccccc3[nH]2)cn1)Nc1ccc(S(=O)(=O)NC2CC2)cc1	none
COCC(=O)OCC(=O)Nc1cc([N+](=O)[O-])ccc1Cl	INS promoter act 733
Cc1cc(C(C)(C)C)cc(C)c1CC1=NCCN1	none
CCCCNC(=O)C(NS(=O)(=O)c1cccc2nsnc12)c1ccccc1 (configuration not stated)	none
CCN1/C(=C/c2ccc3cc(C)cc(C)c3[n+]2CC)Sc2cc(C)ccc21	INS promoter act 413
Fc1ccc(C(c2nnnn2Cc2ccco2)N2CCN(C3CCCCC3)CC2)cc1 (configuration not stated)	INS promoter act 89
CN(C)S(=O)(=O)c1ccc(C(=O)Nc2ccc(CCC(=O)N3CCCC3)cc2)cc1	INS promoter act 448.6
CC(C)c1nnc(NC(=O)c2cnccn2)s1	none
CCCN(CCC)CC(O)COc1ccc([N+](=O)[O-])cc1 (configuration not stated)	none
O=C(c1cc2cc(Cl)ccc2oc1=O)N1CCCC1	none
Cc1ccccc1N(CC(=O)O)S(C)(=O)=O	INS promoter act 475
O=C(c1ccco1)N1CCN(C(c2coc3ccc(Cl)cc3c2=O)c2nnnn2C2CCCC2)CC1 (configuration not stated)	none
CCC1(C)Cc2c(sc3nc(NN)n(C)c(=O)c23)CO1 (configuration not stated)	none
CCn1c(SCC(=O)N/N=C/c2cc(OC)c(O)c(OC)c2)nc2ccccc21	none
O=C(CSc1ccc(-c2ccccn2)nn1)NCc1ccccc1	none
CS(=O)(=O)N1CCC(C(=O)N2CCN(Cc3ccccc3)CC2)CC1	INS promoter act 437.5
O=C(C1CCCN1C(=O)c1cccs1)N1CCN(Cc2ccc3c(c2)OCO3)CC1 (configuration not stated)	none
COc1ccc(OCCN2C(=O)c3ccccc3C2=O)cc1	none
CC/C(=N\NC(=O)Nc1ccccc1)c1ccccc1	none
c1ccc(-c2nnc(-c3ccccc3)o2)cc1	none
O=C1OC(N2CCN(C(=O)C3CCCO3)CC2)c2ccccc21 (configuration not stated)	INS promoter act 173
CCOC(=O)N1CCN(C(=O)c2ccccc2NC(C)=O)CC1	none
O=C(OCn1nnc2ccccc2c1=O)c1ccc2ccccc2n1	none
COC(=O)c1ccccc1NC(=O)c1ccc(-c2cccc(Cl)c2)o1	none
Cc1cc(NC(=O)c2cc3n(n2)C(C(F)(F)F)CC(c2ccco2)N3)n(-c2ccccc2)n1 (configuration not stated)	none
CCCC(=O)NC(c1ccco1)c1c(O)ccc2ccccc12 (configuration not stated)	INS promoter act 133
Cc1ccc(S(=O)(=O)N(C)C)cc1NC(=S)NC(=O)C12CC3CC(CC(C3)C1)C2	INS promoter act 388
COc1ccc(C(=O)NCCn2ccc3ccccc32)c(OC)c1	none
CC1CN=C(c2cccn2Cc2ccc(F)cc2Cl)O1 (configuration not stated)	none
Cc1nc2nc(COc3ccccc3)nn2c(C)c1Cl	INS promoter act 456
Cc1cc(C)nc(N2CCN(C(=O)c3ccc(S(=O)(=O)N4CCCCCC4)cc3)CC2)n1	none
N#Cc1ccc(OCCOCCNC2CCCC2)cc1	none
CN1CCN(C2=CC3=CC(=C(C#N)C#N)CCC3CC2)CC1 (configuration not stated)	INS promoter act 641
Cc1nn(-c2ccccc2)c(C)c1/C=N/NC(=O)c1cc(-c2ccccc2)n[nH]1	INS promoter act 125
Cc1c(OCc2ccccc2)c(=O)ccn1Cc1ccc(Cl)cc1	none
COC(=O)c1cc(C#N)c(Oc2ccc(F)cc2)nc1C	none
c1ccc(C2OC3c4cccc5cccc(c45)C3N2c2ccccc2)cc1 (configuration not stated)	none
Cc1nc2cc(-c3ccccc3)nn2c(C)c1CCC(=O)NC(C)c1ccc2c(c1)OCCO2 (configuration not stated)	none
COc1ccc([N+](=O)[O-])cc1NC(=O)C(C)N1CCN(C(=O)c2ccco2)CC1 (configuration not stated)	none
CCC(=O)Nc1ccnc(-c2cccnc2)n1	none
O=c1cc(CNc2cc(C(F)(F)F)cc(C(F)(F)F)c2)nc2sccn12	none
Cc1cc(C)nc(NS(=O)(=O)c2ccc(NC(=O)COc3ccccc3)cc2)n1	none
O=C1CCCN1S(=O)(=O)c1ccccc1	none
O=C(NCCc1ccccc1Cl)C1CCN(S(=O)(=O)c2cccs2)CC1	none
Cc1ccc(/C=C2/C(=O)N(c3ccccc3)C(=S)N2C)o1	none
COc1cc(OC)cc(-c2nnc(SCC(=O)Nc3cc(C)on3)o2)c1	INS promoter act 113
Cc1ccc(OC(=S)Nc2ccc(O)cc2)cc1	none
CCCOC(=O)/C(C)=N\NC(=O)c1ccco1	none
COc1cc(OC)nc(NC2OC(=O)c3ccccc32)n1 (configuration not stated)	none
C/C(=C\c1ccccc1)CN1CCC(C(=O)N2CCCC(C)C2)CC1 (configuration not stated)	none
COc1cc2c(cc1OC)C(C(=O)Nc1ccccc1N1CCN(C)CC1)C1c3ccccc3CCN1C2=O (configuration not stated)	INS promoter act 355.0
c1ccc(-n2nnnc2OCCOc2nnnn2-c2ccccc2)cc1	none
COc1ccc(OC)c(S(=O)(=O)Nc2ccc(O)c3ccccc23)c1	INS promoter act 450.0
O=C(O)CC(NC(=O)OCc1ccccc1)c1ccc(Br)cc1 (configuration not stated)	none
Cc1cc(NC(=O)/C=C/c2ccc(F)cc2)n(-c2nc3ccccc3[nH]2)n1	none
CCOC(=O)C1(CCOc2ccccc2)CCN(Cc2ccc3nonc3c2)CC1	none
COc1ccc(N2C(=O)CC(N3CCOCC3)C2=O)cc1 (configuration not stated)	none
CSc1nc(C)cc(/C=C\c2ccccc2)c1C#N	none
Cc1cc(C)c(NC(=O)CSc2nnc(-c3ccncc3)n2Cc2ccco2)c(Cl)c1	none
CC(C)Cn1c2c(c(=O)[nH]c1=O)C(C(F)(F)F)(C(F)(F)F)N=C(CCC1CCCCC1)N2	none
CC1=CC(C)(C)N(C(=O)CSc2nncn2C)c2ccccc21	INS promoter act 631
Cn1c(=O)c2c(nc(N3CCOCC3)n2C)n(C)c1=O	none

Screening data as filed in PubChem BioAssay.
